# From PubChem BioAssay
# An excerpt weighted towards active compounds, which were near 1.6% of everything screened.
# eIF4E 4G PPI – inhibitors of eIF4E and eIF4G interaction in translation initiation. TR-FRET eIF4E-eIF4GI(517-606) binding, 2 h. inhibition, % at 21.7 µM. 0.37% of 220,000 active. AID 782;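 active = inhibition above about 30%, limit read from the data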;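 also: 0% = full FRET control wells and 100% = background wells lacking eIF4GI fragment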
# SUMO HTRF inh – inhibitors of human SUMOylation (UBC9). P63279. HTRF SUMOylation assay, SAE1/SAE2 + UBC9, in vitro. inhibition, % at 35 µM. 0.36% of 290,000 active; in the data active = inhibition above about 50%, passing the limit was not always enough
# p47phox inh – blocks human p47phox regulatory protein of NADPH oxidases; P14598; p47phox/p22phox peptide binding, fluorescence polarization, 2 h; inhibition, % at 24.7 µM; 0.53% of 220,000 active; AID 1274;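 active = inhibition above about 30%, limit read from the data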;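 also: 0% = p47phox with labelled peptide and 100% = labelled peptide alone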
# Target sequence (P14598 whole entry, looked up): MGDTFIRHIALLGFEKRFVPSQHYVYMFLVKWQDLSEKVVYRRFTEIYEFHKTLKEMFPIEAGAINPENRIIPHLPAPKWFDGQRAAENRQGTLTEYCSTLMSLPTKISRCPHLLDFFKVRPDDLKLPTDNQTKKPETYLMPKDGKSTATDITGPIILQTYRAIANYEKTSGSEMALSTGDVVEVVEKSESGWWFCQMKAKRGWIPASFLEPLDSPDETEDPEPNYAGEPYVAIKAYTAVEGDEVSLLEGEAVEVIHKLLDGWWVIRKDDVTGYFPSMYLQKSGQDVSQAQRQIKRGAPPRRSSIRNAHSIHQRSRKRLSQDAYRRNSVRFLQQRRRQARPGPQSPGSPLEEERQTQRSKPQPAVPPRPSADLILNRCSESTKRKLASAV
# 14-3-3 Bad inh – disrupts binding of bovine 14-3-3 zeta to phospho-Bad peptide; P63103; TR-FRET 14-3-3zeta/Dy647-pBad peptide displacement, 1 h; inhibition, % at 21.7 µM; 0.71% of 220,000 active; AID 781;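 active = inhibition above about 70%, limit read from the data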;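 also: 0% = full 14-3-3 plus peptide FRET controls and 100% = background without 14-3-3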
# p97 inhibitor – human p97 ATPase inhibition. P55072. recombinant p97 ATPase, Kinase-Glo ATP luminescence, 3 h. inhibition, % at 8 µM. 0.42% of 220,000 active. AID 1481;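 also: 0% = DMSO vehicle and 100% = wells lacking enzyme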
# Tb MetRS inh – blocks T. brucei methionyl-tRNA synthetase activity; 0.4% of 360,000 active; inhibition, % at 11.9 µM; purified T. brucei MetRS, ATP depletion, Kinase-Glo luminescence; AID 624268;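 active = inhibition above a per-plate cutoff of the control wells' mean inhibition plus 3 SD, cut at about 5.5% in these data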;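 also: 0% = DMSO wells median and 100% = median of wells with control inhibitor compound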
#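 Material: T. brucei methionyl-tRNA synthetase, purified; reagent: substrates ATP, L-methionine and bulk Escherichia coli tRNA; dosing: 11.9 µM single point; timing: 15 min plus 2 h at 25 °C; detection: luminescence of leftover ATP; evaluation: % inhibition; control set: DMSO-only wells as low control; replicates: singlicate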
# Tb MetRS conf – Trypanosoma brucei MetRS inhibition confirmed. AID 624412. shares compounds with Tb MetRS inh. inhibition, % at 11.9 µM. 93% of 1,400 active. T. brucei MetRS enzyme, luminescence (ATP depletion); in the data active = inhibition above about 7%
# Jurkat cytotox – counter-screen for T. brucei MetRS inhibitors: Jurkat cell cytotoxicity; shares compounds with Tb MetRS inh; Jurkat cells viability, ATP luminescence; inhibition, % at 8.3 µM; 12% of 1,400 active; AID 624413;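 also: 0% = vehicle and 100% = reference inhibitor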
# TbMetRS FP orth – orthogonal test for Trypanosoma brucei MetRS inhibitors | shares compounds with Tb MetRS inh | purified T. brucei MetRS, fluorescence polarization | inhibition, % at 11.9 µM | 44% of 1,400 active | AID 651607; in the data active = inhibition above about 17%;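 also: 0% = vehicle wells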
# The depositor's hits bear a star; nt = not tested or not shown. Rule as the data show it, unless noted: active = inhibition above about 15%; inactive = the rest.
SMILES,eIF4E 4G PPI,SUMO HTRF inh,p47phox inh,14-3-3 Bad inh,p97 inhibitor,Tb MetRS inh,Tb MetRS conf,Jurkat cytotox,TbMetRS FP orth
Cc1ccc(C)c(OCCC(=O)OCC(=O)Nc2ccc(Cl)cn2)c1,nt,nt,nt,nt,nt,-0.3,nt,nt,nt
CC(=O)Nc1cccc(-c2csc(C(C)(NC(C)=O)c3ccccc3)n2)c1 (centres undefined),nt,nt,nt,nt,nt,-0.1,nt,nt,nt
Oc1ccc(Cl)cc1CNc1cnc2ccccc2c1,nt,1.1,nt,nt,nt,12.6*,14.1*,30.3*,9.6
COCCN1C(=O)CSCC1(C)C(=O)Nc1c(C)cccc1C (centres undefined),nt,nt,nt,nt,nt,-0.9,nt,nt,nt
COc1ccnc(N=CNOCc2cccc(C(F)(F)F)c2)c1C#N,1.9,-5.0,-9.2,7.8,-1.2,-0.6,nt,nt,nt
CCc1cc(Cn2nc(-c3ccccc3)cc2C(=O)NCc2cccc(Br)c2)on1,nt,nt,nt,nt,nt,53.1*,77.2*,4.4,69.5*
C[C@H](NC(=O)c1ccc(Cl)cc1)C(=O)NNC(=O)c1cccs1,nt,nt,nt,nt,nt,0.0,nt,nt,nt
CCN1CCCC1CNc1ncnc2c1[nH]c1ccc(Cl)cc12 (centres undefined),6.1,21.5,5.7,-9.3,8.5,37.9*,59.2*,1.8,36.0*
COC(=O)c1ccc(/C=N/n2c(C)nc3ccccc3c2=O)cc1,nt,-1.6,nt,nt,nt,-1.1,nt,nt,nt
Cc1c(Br)cc(C(=O)O)c(C)c1C,7.0,8.5,-3.2,12.3,5.3,0.2,nt,nt,nt
CC(=O)Nc1ccc(OS(=O)(=O)c2c(C)cc(C)cc2C)cc1,6.0,-4.3,-16.2,7.6,1.9,2.8,nt,nt,nt
COc1ccc(NC(=O)/C(=C/c2cccs2)NC(=O)c2ccco2)cc1,3.0,18.8,-6.9,-0.5,0.7,-0.5,nt,nt,nt
Cc1cn([C@H]2C[C@H](O)[C@@H](CCC(=O)NCCc3ccc4ccccc4c3)O2)c(=O)[nH]c1=O,nt,nt,nt,nt,nt,-0.4,nt,nt,nt
COc1cc(NC(C)=O)c2ncccc2c1[N+](=O)[O-],2.8,4.7,0.1,8.6,5.3,11.5*,22.7*,-5.8,3.4
CCCc1cc(=O)n2[nH]c(-c3ccccc3)cc2n1,3.9,-9.6,-2.1,8.4,1.8,-0.9,nt,nt,nt
Cc1ccc2[nH]c3c(N4CCN(Cc5ccccc5)CC4)ncnc3c2c1,7.0,-1.8,-28.0,-3.0,-2.9,8.1*,17.9*,15.3*,3.6
O=C(NCc1cc(Cl)cc(Cl)c1)c1csc(COCCO)n1,nt,nt,nt,nt,nt,43.2*,66.0*,6.4,43.8*
CCO[C@@H]1OC(C(=O)NCc2nc3ccccc3[nH]2)=C[C@H](c2csc3ccccc23)[C@H]1CCCO,3.8,-4.5,-19.8,-5.7,6.5,86.3*,93.3*,2.6,97.1*
Cc1ccc(SCCC(=O)N/N=C/c2cccnc2)cc1,-0.3,-7.2,-11.2,-8.9,3.0,11.1*,31.9*,11.1,20.7*
COc1ccc2[nH]cc(C(=O)CN3CCN(C(=O)c4ccco4)CC3)c2c1,4.8,26.6,-4.6,3.9,-0.9,6.4*,3.6,-5.1,-4.3
O=C(NCCc1nc2ccccc2[nH]1)/C(=C/c1ccc2c(c1)OCO2)NC(=O)c1ccccc1,5.1,8.8,5.4,-17.1,-1.1,6.4*,9.6*,1.4,1.6
COc1ccc2c(c1)c(=O)oc1c(C)c(OCC(=O)N3CCc4ccccc4C3)ccc12,-16.2,31.3,9.3,-9.2,-0.2,-0.3,nt,nt,nt
N=c1n(Cc2ccccc2)c2ccccc2n1CC(O)COc1ccc(Cl)cc1Cl (centres undefined),10.9,0.3,48.2*,6.0,5.7,10.3*,18.5*,76.7*,8.9
O=C(NNC(=O)c1ccc2nonc2c1)Nc1ccc(Cl)cc1,-0.5,-13.4,-5.3,-6.7,9.0,10.4*,20.2*,4.8,7.6
